Assays:
[1] = Dissociation constant for formamidine ring; assay type: physicochemical
How it was run: (§1)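 Macroscopic ionization constants (pKa) by potentiometric titration of compound dissolved in previously boiled distilled water with 2 mL methanol; titrated with 0.1 N KOH in 0.1-equivalent additions, pH read at equilibrium after each addition.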

[2] = Dissociation constant for imidazole ring; assay type: physicochemical; how it was run: as §1
[3] = Percent of monocationic species at a pH of 6.5 was determined
How it was run: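 Monocationic percentage at pH 6.5 computed with the Henderson-Hasselbach equation from pKa values measured by potentiometric titration with 0.1 N KOH in water containing a little methanol.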

[4] = target: Histamine H2 receptor (Cavia porcellus) (UniProt P47747); experiment: Antagonist activity against histamine H2 receptor was evaluated in guinea pig atria; value ranges from (40.2-93.3) x10E-9; assay type: functional
How it was run: (§2)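 Spontaneously beating atria from male Dunkin-Hartley guinea pigs (400–500 g) in oxygenated (O2/CO2 95:5) McEwen's solution, pH 6.5, 32 °C; rate recorded by instantaneous rate meter. Cumulative histamine up to maximal chronotropic response; antagonist equilibrated 60 min. K_B = [B]/(DR − 1), DR being histamine dose ratios at half-maximal response with and without several antagonist concentrations; multiple-regression evaluation.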

[5] = target: Histamine H2 receptor (Cavia porcellus) (UniProt P47747); experiment: Antagonist activity against histamine H2 receptor was evaluated in guinea pig atria; value ranges from (3.6-16.1)x10E-9; assay type: functional; how it was run: as §2
[6] = target: Histamine H2 receptor (Cavia porcellus) (UniProt P47747); experiment: Antagonist activity against histamine H2 receptor was evaluated in guinea pig atria; value ranges from (3.8-119)x10E-9; assay type: functional; how it was run: as §2
[7] = Dissociation constant for imidazole ring; ND means not determined because of product insolubility; assay type: physicochemical; how it was run: as §1

Chain of Histamine H2 receptor (Cavia porcellus) (P47747 whole entry): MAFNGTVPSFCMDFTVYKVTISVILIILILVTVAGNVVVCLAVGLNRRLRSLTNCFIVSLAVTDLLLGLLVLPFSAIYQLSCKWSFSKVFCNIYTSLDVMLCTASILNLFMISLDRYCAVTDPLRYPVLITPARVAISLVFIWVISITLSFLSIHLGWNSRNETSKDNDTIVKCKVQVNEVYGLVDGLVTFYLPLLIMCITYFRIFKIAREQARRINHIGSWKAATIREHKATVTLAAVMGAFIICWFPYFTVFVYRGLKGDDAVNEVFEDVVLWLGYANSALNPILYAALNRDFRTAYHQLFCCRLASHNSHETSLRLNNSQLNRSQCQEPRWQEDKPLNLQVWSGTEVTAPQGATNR

Row | Structure (SMILES) | pKa [1] | pKa [2] | Kb [4] [nM] | Kb [5] [nM] | Kb [6] [nM] | pKa [7] | Monocation species [3] [%]
1 | CC/N=C/Nc1ccc(-c2c[nH]cn2)cc1 | 8.65 | 5.57 | – | – | – | – | 88.78
2 | FC(F)C/N=C/Nc1ccc(-c2c[nH]cn2)cc1 | 6.6 | 4.54 | – | – | 21 | – | 54.64
3 | N#C/N=C/Nc1ccc(-c2c[nH]cn2)cc1 | < 1 | – | – | – | – | Insoluble | –

Continued, in another order:

Row | pKa [1] | pKa [2] | Kb [4] [nM] | Kb [5] [nM] | Kb [6] [nM] | pKa [7] | Structure (SMILES) | Monocation species [3] [%]
4 | 8.12 | 5.55 | 61 | – | – | – | FCC/N=C/Nc1ccc(-c2c[nH]cn2)cc1 | 87.56
5 | 6.14 | 4.45 | – | 7.6 | – | – | FC(F)(F)C/N=C/Nc1ccc(-c2c[nH]cn2)cc1 | 29.5

Reference: ChEMBL document CHEMBL1124468, “N-(fluoroethyl)(imidazolylphenyl)formamidines. The issue of the active species of mifentidine” (J Med Chem, 1989)
